Source: ChEMBL document CHEMBL1142049, “1-(1-Naphthyl)piperazine as a novel template for 5-HT6 serotonin receptor ligands” (Bioorg Med Chem Lett, 2005)

How the values were obtained:
[1] = molecular target: T1, 5-hydroxytryptamine receptor 6 (Homo sapiens, UniProt P50406); test: pA2 against 5-Hydroxytryptamine 6 receptor
[2] = molecular target: T1, 5-hydroxytryptamine receptor 6; test: Binding affinity against 5 Hydroxy tryptamine 6 receptor
How it was run: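 Human 5-HT6 cDNA transiently expressed in HEK-293 cells, switched to dialyzed-serum medium, harvested 75 h post-transfection, PBS-washed and frozen as pellets. Nonspecific binding defined with 10 µM clozapine. Ki values from triplicate determinations.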

[3] = molecular target: T1, 5-hydroxytryptamine receptor 6; test: Binding affinity against 5-hydroxy tryptamine 6 receptor
How it was run: (§1)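 Human 5-HT6 cDNA transiently expressed in HEK-293 cells, switched to dialyzed-serum medium, harvested 75 h post-transfection, PBS-washed and frozen as pellets. [3H]LSD (1 nM final) displaced by unlabeled ligand (1–10,000 nM), 90 min at room temperature in 50 mM Tris-Cl, 10 mM MgCl2, 0.1 mM EDTA, pH 7.40. Nonspecific binding defined with 10 µM clozapine. Ki values from triplicate determinations.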

[4] = molecular target: T1, 5-hydroxytryptamine receptor 6; test: Binding affinity against 5-hydroxytryptamine 6 receptor; how it was run: as §1

T1 sequence (P50406 whole entry): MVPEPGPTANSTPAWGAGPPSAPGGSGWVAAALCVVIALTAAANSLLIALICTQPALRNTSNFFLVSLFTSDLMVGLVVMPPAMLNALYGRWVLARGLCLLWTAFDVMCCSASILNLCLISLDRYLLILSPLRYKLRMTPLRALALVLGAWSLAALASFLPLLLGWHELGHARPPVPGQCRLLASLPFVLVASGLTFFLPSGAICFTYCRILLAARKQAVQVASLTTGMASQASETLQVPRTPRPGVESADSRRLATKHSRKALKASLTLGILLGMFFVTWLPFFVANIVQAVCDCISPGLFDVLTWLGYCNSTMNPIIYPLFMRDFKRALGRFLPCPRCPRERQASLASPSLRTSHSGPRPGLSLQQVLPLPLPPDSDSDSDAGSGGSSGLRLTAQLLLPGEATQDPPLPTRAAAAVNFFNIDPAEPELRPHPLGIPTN

| Structure (SMILES) | Ki [2] [nM] | further results |
| --- | --- | --- |
| O=S(=O)(c1ccccc1)c1ccc(N2CCNCC2)c2ccccc12 | 3.8 | pA2 [1]: 7.5 |
| COc1ccccc1N1CCNCC1 | 1.2 | – |
| c1ccc(-c2cc(N3CCNCC3)c3ccccc3c2)cc1 | 9.3 | – |
| O=S(=O)(c1ccc(NO)cc1)c1cccc2ccccc12 | 63 | – |
| Nc1ccc(S(=O)(=O)c2cc(Br)nc(N3CCCC3)c2)cc1 | ~1 | – |
| c1ccc(-c2ccc(N3CCNCC3)c3ccccc23)cc1 | 190 | – |
| Nc1ccc(S(=O)(=O)c2ccc(N3CCNCC3)c3ccccc23)cc1 | 0.9 | – |
| Brc1ccc(N2CCNCC2)c2ccccc12 | 54 | – |
| c1ccc(Cc2ccc(N3CCNCC3)c3ccccc23)cc1 | 35 | – |
| c1ccc2c(N3CCNCC3)cccc2c1 | – | Ki [3]: 120 nM; Ki [4]: 100 nM |
| Nc1ccc(S(=O)(=O)c2cccc3ccccc23)cc1 | 34 | – |
| O=C(c1ccccc1)c1ccc(N2CCNCC2)c2ccccc12 | 57 | – |
| CCc1cc(N2CCNCC2)c2ccccc2c1 | 21 | – |
| Nc1ccc(S(=O)(=O)c2cc(Br)nc(N3CCNCC3)c2)cc1 | ~0.1 | – |
